Bioassay records (PubChem BioAssay)
MPTP block: inhibitors of mitochondrial permeability transition pore; inhibition, % at 10 µM; isolated mouse mitochondria, Ca2+ swelling absorbance, 30 min; hit rate 1.4% among 360,000;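 active means inhibition of 50% or more, scaled per plate between neutral and stimulator controls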
OX1R antag-1: antagonists of human orexin 1 receptor | hit rate 0.43% among 330,000 | AID 434989 | CHO/OX1R cells, Fluo-8 calcium fluorescence, orexin A | inhibition, % at 5 µM;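 active means inhibition above its plate's threshold, mean inhibition of all tested compounds on the plate plus 3 SD, cut at about 37% in these data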
Target sequence (O43613 whole entry, looked up): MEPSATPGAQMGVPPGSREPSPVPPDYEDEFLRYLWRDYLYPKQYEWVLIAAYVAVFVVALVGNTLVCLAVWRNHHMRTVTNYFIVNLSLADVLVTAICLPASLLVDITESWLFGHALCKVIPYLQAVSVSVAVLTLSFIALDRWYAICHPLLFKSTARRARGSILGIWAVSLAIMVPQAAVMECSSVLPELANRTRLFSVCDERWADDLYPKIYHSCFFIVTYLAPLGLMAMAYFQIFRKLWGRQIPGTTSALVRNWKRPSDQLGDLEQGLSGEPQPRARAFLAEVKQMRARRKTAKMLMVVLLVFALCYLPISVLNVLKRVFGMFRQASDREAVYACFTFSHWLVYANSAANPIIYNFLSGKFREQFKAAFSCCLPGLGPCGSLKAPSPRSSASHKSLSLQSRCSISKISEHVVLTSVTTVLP
GPR7 antag: antagonists of human GPR7 (neuropeptides B/W receptor 1); P48145; inhibition, % at 4.4 µM; GPR7-expressing cells, fluorescence antagonist assay; hit rate 1.1% among 290,000; AID 1861; in the data active means inhibition above about 16%, passing the limit was not always enough;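 further: cells stimulated with the agonist NPW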
CHO parental Ca: counter-screen: ATP calcium response change in parental CHO cells; parental CHO-K1, ATP-induced calcium, Fluo-8 fluorescence; inhibition, % at 5.6 µM; hit rate 0.63% among 330,000; AID 463079;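 active means inhibition above that plate's mean sample inhibition plus 3 SD, cut at about 26% in these data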
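Test system: parental CHO cells; detection: calcium-sensitive Fluo-8 fluorescence; evaluation: percent inhibition of calcium signal; also added: ATP as calcium-mobilizing challenge; repeats: one well per compound; control set: ATP-challenged DMSO wells low, unchallenged DMSO wells high; compound: single nominal dose of 5.6 µM per compound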
OX1R antag-2: antagonists of human orexin 1 receptor (OX1R) | OX1R-expressing cells, FRET antagonist read-out | inhibition, % at 6.6 µM | hit rate 1.8% among 330,000 | AID 485270; in the data active means inhibition mostly above about 38%, no sharp cut-off; inactive means mostly below about 40%
Large screens that a line does not name were inactive. In the library only some 3.8% were active in any assay of this set; here they are far more common.

CS(=O)(=O)C1=NSC2=NC(=O)/C(=C\c3cccn3-c3ccccc3Cl)C(=N)N21	OX1R antag-2 64
Cc1cc(C(=O)OCC(=O)Nc2nc(-c3ccccc3)cs2)c(C)o1	OX1R antag-2 66
Cc1nc2cc(-c3cccc(F)c3)nn2c(C)c1CCC(=O)NC(C)c1ccc2c(c1)OCCO2 (stereo not given)	OX1R antag-2 49
COc1ccc(-c2cn3cc(C)ccc3n2)cc1Br	none
COc1ccc(C(=O)NC2CCCc3c2cnn3-c2cccc(C)c2C)o1 (stereo not given)	OX1R antag-2 68
CN(Cc1nc2ccccc2c(=O)[nH]1)C(=O)c1ccccc1OCc1ccc(Cl)cc1	OX1R antag-2 56 (no result: GPR7 antag)
C=CCOC(=O)Nc1nc(CCNC(=O)OCc2ccccc2)c(C(=O)OC)s1	none (no result: OX1R antag-1, GPR7 antag, CHO parental Ca, OX1R antag-2)
CN(C)/C=C1\Oc2ccc3ccccc3c2C1=O	none
O=C(CN1C(=O)c2ccccc2C1=O)NC1CCCCCC1	none
Cc1cc(C)c2c(=O)n(CC(=O)Nc3cccc(F)c3)sc2n1	none
Cc1nc(SCC(=O)c2cccs2)c2oc3ccccc3c2n1	OX1R antag-2 73
O=C(NCCc1ccc(F)cc1)C(=O)NCC1CCCN1S(=O)(=O)c1ccccc1 (stereo not given)	OX1R antag-2 58 (no result: GPR7 antag)
O=C(Nc1ccc(Cl)cc1)C1C2CCCCC21 (stereo not given)	CHO parental Ca 62
O=C(O)c1c[nH]c2ccc([N+](=O)[O-])cc2c1=O	none (no result: OX1R antag-1, GPR7 antag, CHO parental Ca, OX1R antag-2)
Cc1c(C(=O)NCCc2ccc3c(c2)OCCO3)oc2ccccc12	OX1R antag-2 38
COc1ccc(/C=C2\SC(=O)N(CCNC(=O)Cc3coc4cc(C)ccc34)C2=O)cc1OC	OX1R antag-2 54
COc1cc(NC(=S)Nc2ccc(N(C)C(C)=O)cc2)cc(OC)c1	none
O=c1c2cc(F)ccc2sn1-c1ccccc1	CHO parental Ca 72 (no result: GPR7 antag)
Nc1nc(CSC(=S)N2CCCCC2)nc(Nc2ccccc2)n1	OX1R antag-2 69
Cc1ccc(NC(=O)c2ccc([N+](=O)[O-])o2)c(C)c1	none
COc1ccc(C(c2c(O)ccc3ccccc23)N2CCOCC2)c(OC)c1 (stereo not given)	OX1R antag-1 71, CHO parental Ca 68
Cc1cccc(NC(=O)CCS(=O)(=O)c2cccc3nsnc23)c1C	OX1R antag-2 63
CCOc1cc(/C=N/Nc2ncnc(Cl)c2N)ccc1O	none
COc1c(OC)c(O)c2c(=O)c(O)c(-c3ccccc3)oc2c1OC	OX1R antag-2 57
Cc1ccc(Oc2nnc(-c3cccs3)c3ccccc23)cc1C	CHO parental Ca 40
CCc1nc(Nc2ccc(OC)c(OC)c2)c2nnn(Cc3ccccc3Cl)c2n1	CHO parental Ca 30
CCOC(=O)C1CCN(C(=O)c2ccc3c(c2)NC(=O)/C(=C/c2ccccc2)S3)CC1	none
CC1(C)C(=O)NCCN1C(=O)CC1C(=O)NCCN1Cc1cccc(C(F)(F)F)c1 (stereo not given)	none
CN(Cc1ccc(Cl)cc1Cl)C(=O)CNC(=O)c1ccco1	none
Cc1nc2nc(C)c(CCC(=O)NC(C)c3ccc4c(c3)OCCO4)c(C)n2n1 (stereo not given)	none
CCOc1[nH]n(-c2ccc(Cl)cc2)c(=O)c1C=Nc1ccc(Cl)cc1	CHO parental Ca 38
Cc1ccc2nc(-c3ccc(NC(=S)NCCC(C)C)cc3)sc2c1	none
Cc1cc(C)c(C#N)c(SCCS(=O)(=O)c2ccc(Cl)cc2)n1	none
O=C(O)c1ccccc1Nc1cc(Cl)c2nonc2c1[N+](=O)[O-]	OX1R antag-2 60.9
CC1Cc2ccccc2N1c1ncnc2nc[nH]c12 (stereo not given)	OX1R antag-2 74
Cc1ccc(C)c(N=Nc2ccc(O)c3ncccc23)c1	CHO parental Ca 37
CCCOc1ccc(CNC(=O)c2ccc3c(c2)N(CC)CCS3)cc1	none
Cc1ccc(C)c(CN2CCCN(C(=O)Cn3ncc4c3-c3ccccc3OC4)C2)c1	OX1R antag-2 56
CCOC(=O)[C@]12CCCC=C1N(Cc1ccccc1)C(=O)[C@H](CC(=O)NCCCCc1ccccc1)C2	none (no result: OX1R antag-1, GPR7 antag, CHO parental Ca, OX1R antag-2)
Cc1cc(C(=O)OCC(=O)N2CCc3ccccc32)ccc1[N+](=O)[O-]	none (no result: GPR7 antag)
COc1cc(-c2nnc(COC(=O)CSc3cc(C)c4ccccc4n3)o2)cc(OC)c1OC	OX1R antag-2 70
Cc1cc(C)c2nc(-c3ccccn3)cc(C(=O)N3CCCC3)c2c1	none
Cc1ccc(-c2[nH]nc(N)c2N=Nc2cccc(Cl)c2C)cc1	none (no result: OX1R antag-1, CHO parental Ca, OX1R antag-2)
Cc1cccc(NC(=O)c2sc3nc4c(c(-c5cccs5)c3c2N)CN(C)CC4)c1	OX1R antag-2 76
N#Cc1cc2ccccc2nc1SCc1ccccn1	OX1R antag-2 49
N/N=C1\CCCc2c1[nH]c1ccc([N+](=O)[O-])cc21	none
